IDH1 mut inh = inhibitors of human IDH1 R132H; O75874; IDH1 R132H reductase, diaphorase/resazurin fluorescence, 60 min; inhibition, % at 10 µM; 0.18% of 70,000 active; AID 624101; in the data active means inhibition above about 34%; inconclusive means no clear call, values can overlap the other calls; inactive means below about 11%;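 further: 0% = DMSO and 100% = no enzyme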
Target sequence (O75874 whole entry R132H): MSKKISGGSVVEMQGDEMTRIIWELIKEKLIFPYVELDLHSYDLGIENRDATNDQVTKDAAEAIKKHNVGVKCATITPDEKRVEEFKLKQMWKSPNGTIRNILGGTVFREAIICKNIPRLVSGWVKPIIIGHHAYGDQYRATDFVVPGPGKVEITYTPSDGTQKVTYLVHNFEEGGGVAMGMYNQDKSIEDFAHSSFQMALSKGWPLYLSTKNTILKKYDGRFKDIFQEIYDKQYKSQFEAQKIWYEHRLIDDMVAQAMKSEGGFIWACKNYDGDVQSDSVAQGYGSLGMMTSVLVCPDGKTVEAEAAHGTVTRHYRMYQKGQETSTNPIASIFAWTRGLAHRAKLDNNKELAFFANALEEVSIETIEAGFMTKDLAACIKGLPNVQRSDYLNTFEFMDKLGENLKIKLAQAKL
T cruzi growth-1 = inhibitors of T. cruzi proliferation; T. cruzi beta-gal in NIH3T3, GalScreen luminescence, 90 h; inhibition, % at 8.34 µM; 5.9% of 77,000 active;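 active means mean inhibition above about 93%, with at least 55% of replicates each passing it, limit read from the data, passing the limit was not always enough; inconclusive means only one of those two conditions holds; inactive means neither condition holds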
KDM4C inh = blocks human GASC-1 (KDM4C) demethylase activity. GST-KDM4C 2-372, H3K9me3 peptide, LANCE TR-FRET. inhibition, % at 12.5 µM. 0.15% of 96,000 active;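 active means mean replicate inhibition above about 25%, with at least 55% of replicates also reaching it, limit read from the data, passing the limit was not always enough; inconclusive means only one of those two conditions met; inactive means neither condition met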
Target sequence (Q9H3R0 2-372 limits assumed): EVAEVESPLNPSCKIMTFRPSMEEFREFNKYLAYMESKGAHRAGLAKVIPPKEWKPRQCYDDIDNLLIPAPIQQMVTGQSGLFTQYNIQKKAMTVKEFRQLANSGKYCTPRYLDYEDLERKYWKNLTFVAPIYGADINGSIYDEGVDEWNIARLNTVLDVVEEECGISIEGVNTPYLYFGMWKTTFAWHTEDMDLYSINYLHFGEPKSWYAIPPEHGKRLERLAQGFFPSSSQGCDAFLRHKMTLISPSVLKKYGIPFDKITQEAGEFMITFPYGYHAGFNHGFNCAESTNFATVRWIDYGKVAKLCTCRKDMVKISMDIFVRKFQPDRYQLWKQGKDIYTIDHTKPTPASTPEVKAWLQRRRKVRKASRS
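reagent = H3K9me3 peptide substrate, Fe(II), 2-oxoglutarate | system = GST-tagged GASC-1 (JMJD2C) catalytic fragment, aa 2-372 | amount = enzyme final amount 10 nM | read-out = Fall in 671/618 emission ratio as inhibition | medium = HEPES buffer, pH 7.5, plus ascorbate | schedule = 30 min reaction, 60 min detection, RT | measured by = LANCE TR-FRET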
T cruzi growth-2 = blocks T. cruzi growth in NIH3T3 host cells. inhibition, % at 8.35 µM. T. cruzi beta-gal in NIH3T3, GalScreen luminescence, 90 h. shares compounds with T cruzi growth-1. 72% of 5,600 active;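 active means mean replicate inhibition above about 95% and at least 55% of replicates individually reaching it, limit read from the data; inconclusive means only one of the two criteria is met; inactive means neither criterion is met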
T cruzi growth-3 = inhibitors of T. cruzi proliferation. shares compounds with T cruzi growth-1. T. cruzi beta-gal in NIH3T3, GalScreen luminescence, 90 h. inhibition, % at 2.09 µM. 21% of 5,600 active. AID 651740;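 active means mean inhibition above about 95%, with at least 55% of replicates also reaching it, limit read from the data; inconclusive means meets just one of the two conditions; inactive means meets neither condition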;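 further: plate controls were neutral control median for no effect and positive control median for full effect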
3T3 cytotox = NIH/3T3 (mouse) viability loss | shares compounds with T cruzi growth-1 | NIH/3T3 viability, CellTiter-Glo ATP luminescence, 90 h | cytotoxicity (signal decrease), % at 8.35 µM | 14% of 5,600 active;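 active means mean signal decrease across replicates above about 35% based on untreated-well scatter, with enough replicates individually passing, limit read from the data; inconclusive means no rule stated though some were filed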;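 further: 0% = median of neutral control wells and 100% = median of positive control wells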
NIH3T3 tox 2 = cytotoxicity in mouse NIH/3T3 fibroblasts; NIH/3T3 viability, CellTiter-Glo ATP luminescence, 90 h; AID 651744; inhibition, % at 24.9 µM; 56% of 5,600 active; shares compounds with T cruzi growth-1;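 active means mean loss of cell viability signal at or above a set limit, and enough replicates individually reaching it; inconclusive means meets only the mean limit or only the replicate share; inactive means meets neither condition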;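 further: 0% = median of neutral control wells and 100% = median of positive control wells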
* = called active by the depositor; ? = inconclusive; nt = no result shown. Shown is part of a subset that was picked to be rich in hits.

SMILES	IDH1 mut inh	T cruzi growth-1	KDM4C inh	T cruzi growth-2	T cruzi growth-3	3T3 cytotox	NIH3T3 tox 2
C[C@@H]1CN([C@@H](C)CO)S(=O)(=O)c2ccc(C#CCC3CCCC3)cc2O[C@@H]1CN(C)C(=O)c1ccccn1	nt	76.8	0.8	nt	nt	nt	nt
CCC(=O)N1CC[C@@H]2[C@H]1c1cc(-c3ccc(F)cc3)ccc1N(C)[C@@H]2CO	nt	101.0*	3.4	107.0*	65.8	8.2	24.1*
CC(C)C#Cc1ccc2c(c1)O[C@@H](CN(C)C(=O)C1CCC1)[C@H](C)CN([C@H](C)CO)S2(=O)=O	-0.7	76.1	-2.9	nt	nt	nt	nt
C[C@H](CO)N1C[C@H](C)[C@H](CN(C)Cc2ccc(C(F)(F)F)cc2)OCCCC[C@H](C)Oc2ccc(NS(C)(=O)=O)cc2C1=O	-5.1	-58.9	-0.1	nt	nt	nt	nt
COc1ccc(-c2ccc([C@H]3[C@H](C#N)N(C(=O)C4CCCC4)[C@H]3CO)cc2)cc1	nt	100.3*	-4.5	90.5	52.5	16.7	19.7
Cc1ccc(S(=O)(=O)Nc2ccc3c(c2)C(=O)N([C@H](C)CO)C[C@@H](C)[C@H](CN(C)Cc2ccccc2)OCCCC[C@@H](C)O3)cc1	nt	93.3*	-1.0	109.1*	65.6	2.9	85.8*
CN(C)C(=O)c1cccc(-c2ccc3c(c2)[C@H]2[C@H](CCN2C(=O)c2ccc4c(c2)OCO4)[C@H](CO)N3)c1	nt	63.7	0.5	nt	nt	nt	nt
CCCC#Cc1ccc2c(c1)O[C@H](CN(C)Cc1cncnc1)[C@@H](C)CN([C@H](C)CO)S2(=O)=O	-0.4	86.0	-3.3	nt	nt	nt	nt
CCCNC(=O)N[C@H]1CC[C@H](CC(=O)NC2CCC2)O[C@@H]1CO	0.2	-81.2	2.7	nt	nt	nt	nt
N#C[C@H]1[C@@H](c2ccc(C3=CCCCC3)cc2)[C@@H](CO)N1S(=O)(=O)c1cccc(F)c1	nt	104.5*	-1.8	101.2*	86.2	44.5*	65.4*
COc1cc(NS(=O)(=O)c2ccc(NC(=O)c3cccc4ccccc34)cc2)ncn1	-0.1	nt	nt	nt	nt	nt	nt
O=C(NCCCN1CCOCC1)[C@@H]1N[C@@H]2c3ccc(C4=CCCCC4)c(=O)n3C[C@@H]2[C@H]1CO	nt	52.1	-0.1	nt	nt	nt	nt
C[C@@H]1CN([C@H](C)CO)S(=O)(=O)c2ccc(C#CCN(C)C)cc2O[C@H]1CN(C)Cc1ccncc1	1.8	101.2*	5.2	107.4*	105.1*	45.4*	57.8*
C[C@@H]1CCCCO[C@@H](CN(C)S(=O)(=O)c2ccc(F)cc2)[C@H](C)CN([C@@H](C)CO)C(=O)c2cc(NS(=O)(=O)c3ccc(Cl)cc3)ccc2O1	1.2	102.7*	-0.3	95.4*	94.8	6.4	34.5*
Cc1ccc(S(=O)(=O)N(C)C[C@H]2Oc3ccc(NC(=O)NC4CCCCC4)cc3C(=O)N([C@H](C)CO)C[C@@H]2C)cc1	0.4	-3.9	-0.7	nt	nt	nt	nt
C[C@H]1CN([C@@H](C)CO)C(=O)c2cc(C3=CCCCC3)cnc2O[C@H]1CN(C)Cc1cccc(F)c1	-0.4	110.3*	-1.5	105.4*	5.9	21.9	34.7*
N#C[C@@H]1[C@@H](c2ccc(C#Cc3cccc(F)c3)cc2)[C@@H](CO)N1C(=O)C1CC1	nt	88.9	0.1	nt	nt	nt	nt
O=C(Nc1cc(F)ccc1F)N1CCCCN2[C@H](CO)[C@H](c3ccc(-c4cncnc4)cc3)[C@H]2C1	nt	112.1*	0.2	107.2*	25.3	-3.4	-16.0
COC(=O)c1c(NC(=S)Nc2ccc(S(=O)(=O)N3CCOCC3)cc2)sc2c1CCC(C)C2 (stereo not given)	-0.1	nt	nt	nt	nt	nt	nt
FC(F)(F)c1ccc2nc(SCc3ccc(Br)cc3)[nH]c2c1	4.8	nt	nt	nt	nt	nt	nt
CC(C)C#Cc1ccc([C@H]2[C@@H](CO)N3CCCCN(C(=O)c4ccc5c(c4)OCO5)C[C@@H]23)cc1	nt	99.2*	-1.6	110.1*	105.9*	67.6*	49.7*
C[C@H](CO)N1C[C@H](C)[C@H](CN(C)C)Oc2cc(/C=C/c3ccccc3)ccc2S1(=O)=O	-1.5	8.8	12.7	nt	nt	nt	nt
COc1ccc(S(=O)(=O)N(C)C[C@H]2OCCCC[C@@H](C)Oc3ccc(NC(=O)C4CCCCC4)cc3C(=O)N([C@@H](C)CO)C[C@H]2C)cc1	-2.8	57.1	0.7	nt	nt	nt	nt
COc1ccc(-c2nnc(SCC(N)=O)n2C)cc1OC	0.3	nt	nt	nt	nt	nt	nt
COc1ccc(S(=O)(=O)Nc2ccc3c(c2)C(=O)N([C@@H](C)CO)C[C@H](C)[C@H](CN(C)Cc2ccc4c(c2)OCO4)OCCCC[C@@H](C)O3)cc1	-0.7	86.0	2.1	nt	nt	nt	nt
SMILES	IDH1 mut inh	T cruzi growth-1	KDM4C inh	T cruzi growth-2	T cruzi growth-3	3T3 cytotox	NIH3T3 tox 2
COc1ccc(S(=O)(=O)Nc2ccc3c(c2)CC(=O)N([C@@H](C)CO)C[C@@H](C)[C@@H](CN(C)Cc2ccc(C(=O)O)cc2)O3)cc1	2.7	5.1	-0.6	nt	nt	nt	nt
C[C@@H]1CCCCO[C@@H](CN(C)Cc2ccc(C(F)(F)F)cc2)[C@H](C)CN([C@H](C)CO)C(=O)c2cc(NC(=O)c3ccncc3)ccc2O1	-4.5	109.4*	-1.1	103.3*	56.1	12.5	103.1*
C[C@@H]1CN([C@@H](C)CO)C(=O)c2cc(C#Cc3ccccn3)cnc2O[C@H]1CN(C)Cc1cncnc1	-8.0	104.8*	2.5	101.7*	34.6	-13.3	18.0
C[C@@H]1CN([C@H](C)CO)S(=O)(=O)c2ccc(C#Cc3ccccc3)cc2O[C@@H]1CN(C)CC1CC1	-4.6	94.0	7.4	nt	nt	nt	nt
Cc1ccc(S(=O)(=O)N(C)C[C@@H]2OCCCC[C@@H](C)Oc3ccc(NS(=O)(=O)c4ccccc4)cc3C(=O)N([C@H](C)CO)C[C@H]2C)cc1	-1.8	102.1	1.8	nt	nt	nt	nt
CO[C@H]1CN(C)C(=O)c2ccc(NC(=O)Nc3cccc(F)c3)cc2OC[C@@H](C)N(C(=O)C2CC2)C[C@@H]1C	-0.1	1.8	2.2	nt	nt	nt	nt
COCC(=O)Nc1ccc2c(c1)[C@H]1C[C@@H](CC(=O)NC3CCCCC3)O[C@H](CO)[C@H]1O2	0.0	-3.6	-3.3	nt	nt	nt	nt
C[C@H](CO)N1C[C@H](C)[C@H](CN(C)C(=O)c2ccc3c(c2)OCO3)Oc2ncc(/C=C/c3ccccc3)cc2C1=O	0.7	nt	-2.8	nt	nt	nt	nt
CC1(C)C(=O)[C@@H]2O[C@@H]2[C@@]2(C)C1CC(=O)[C@]1(C)C2CC[C@@]2(C)[C@H](c3ccoc3)OC(=O)[C@H]3O[C@]321 (stereo not given in full)	0.2	nt	nt	nt	nt	nt	nt
CO[C@H]1CN(C)C(=O)c2ccc(NC(=O)C3CC3)cc2OC[C@H](C)N(C(=O)c2cccnc2)C[C@H]1C	0.0	-31.1	-0.2	nt	nt	nt	nt
C[C@@H]1CCCCO[C@@H](CN(C)S(=O)(=O)c2ccc(Cl)cc2)[C@H](C)CN([C@@H](C)CO)C(=O)c2cc(NS(=O)(=O)c3ccc(Cl)cc3)ccc2O1	nt	61.3	-0.8	nt	nt	nt	nt
C[C@H]1CN([C@@H](C)CO)C(=O)c2cc(NC(=O)CCCN(C)C)ccc2O[C@H]1CN(C)CC1CCCCC1	nt	-41.3	0.7	nt	nt	nt	nt
COCC#Cc1ccc2c(c1)O[C@@H](CN(C)C)[C@@H](C)CN([C@H](C)CO)S2(=O)=O	0.2	7.2	1.8	nt	nt	nt	nt
COc1cccc(C#Cc2ccc3c(c2)O[C@@H](CN(C)C(C)=O)[C@@H](C)CN([C@@H](C)CO)S3(=O)=O)c1	-3.9	33.2	-1.5	nt	nt	nt	nt
CC(C)CC#Cc1ccc2c(c1)O[C@H](CN(C)C(=O)NC1CCCC1)[C@H](C)CN([C@H](C)CO)S2(=O)=O	-0.2	120.4*	0.0	102.7*	93.2	18.2	103.7*

Assay outcomes as filed in PubChem.
